≈ marks a conversion by molar mass, not a printed value.
How the values were obtained:
Type in all cases: functional
Staphylococcus aureus [1] = assay: Antimicrobial activity against SCCmec type III vancomycin-intermediate Staphylococcus aureus isolate b6k7974 by agar dilution method
Outline: (§1)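 Agar-dilution MICs were measured on a subset of 200 blood MRSA isolates from China. Agents: oxacillin, rifampin, gentamicin, levofloxacin, erythromycin, vancomycin, teicoplanin, tigecycline, ceftobiprole and linezolid. Phenotype came from the PAP-AUC ratio of each isolate to S. aureus Mu3 (VSSA <0.9; hVISA 0.9 to 1.3; VISA ≥1.3), read on BHI agar with 0 to 8.0 mg/liter vancomycin after 48 h at 35°C.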

Staphylococcus aureus [2] = assay: Antimicrobial activity against SCCmec type III vancomycin-intermediate Staphylococcus aureus isolate gz07030 by agar dilution method; outline: as §1
Staphylococcus aureus [3] = assay: Antimicrobial activity against SCCmec type III vancomycin-intermediate Staphylococcus aureus isolate 15b52 by agar dilution method; outline: as §1
Staphylococcus aureus [4] = assay: Antimicrobial activity against SCCmec type III vancomycin-intermediate Staphylococcus aureus isolate b4k6307 by agar dilution method; outline: as §1
Staphylococcus aureus [5] = assay: Antimicrobial activity against SCCmec type III vancomycin-intermediate Staphylococcus aureus isolate b5k3578 by agar dilution method; outline: as §1
Staphylococcus aureus [6] = assay: Antimicrobial activity against SCCmec type II vancomycin-intermediate Staphylococcus aureus isolate 4sy32 by agar dilution method; outline: as §1
Staphylococcus aureus [7] = assay: Antimicrobial activity against SCCmec type III vancomycin-intermediate Staphylococcus aureus isolate gz06051 by agar dilution method; outline: as §1
Staphylococcus aureus [8] = assay: Antimicrobial activity against SCCmec type III vancomycin-intermediate Staphylococcus aureus isolate b3k2345 by agar dilution method; outline: as §1
Staphylococcus aureus [9] = assay: Antimicrobial activity against SCCmec type II vancomycin-intermediate Staphylococcus aureus isolate 4sy39 by agar dilution method; outline: as §1
Staphylococcus aureus [10] = assay: Antimicrobial activity against SCCmec type III vancomycin-intermediate Staphylococcus aureus isolate b6k1642 by agar dilution method; outline: as §1
Staphylococcus aureus [11] = assay: Antimicrobial activity against SCCmec type II vancomycin-intermediate Staphylococcus aureus isolate sh06024 by agar dilution method; outline: as §1
Staphylococcus aureus [12] = assay: Antimicrobial activity against SCCmec type III vancomycin-intermediate Staphylococcus aureus isolate zj07028 by agar dilution method; outline: as §1
Staphylococcus aureus [13] = assay: Antimicrobial activity against SCCmec type II vancomycin-intermediate Staphylococcus aureus isolate 6zjsau7 by agar dilution method; outline: as §1
Staphylococcus aureus [14] = assay: Antimicrobial activity against SCCmec type II vancomycin-intermediate Staphylococcus aureus isolate 07b63 by agar dilution method; outline: as §1
Staphylococcus aureus [15] = assay: Antimicrobial activity against SCCmec type III vancomycin-intermediate Staphylococcus aureus isolate xa07029 by agar dilution method; outline: as §1
Staphylococcus aureus [16] = assay: Antimicrobial activity against SCCmec type III vancomycin-intermediate Staphylococcus aureus isolate b5k3529 by agar dilution method; outline: as §1
Staphylococcus aureus [17] = assay: Antimicrobial activity against SCCmec type III vancomycin-intermediate Staphylococcus aureus isolate 5zjsau3 by agar dilution method; outline: as §1
Staphylococcus aureus [18] = assay: Antimicrobial activity against SCCmec type III vancomycin-intermediate Staphylococcus aureus isolate bd4768 by agar dilution method; outline: as §1
Staphylococcus aureus [19] = assay: Antimicrobial activity against SCCmec type III vancomycin-intermediate Staphylococcus aureus isolate b3k5923 by agar dilution method; outline: as §1
Staphylococcus aureus [20] = assay: Antimicrobial activity against SCCmec type II vancomycin-intermediate Staphylococcus aureus isolate b2k4781 by agar dilution method; outline: as §1
Staphylococcus aureus [21] = assay: Antimicrobial activity against SCCmec type IV vancomycin-intermediate Staphylococcus aureus isolate 06b41 by agar dilution method; outline: as §1
Staphylococcus aureus [22] = assay: Antimicrobial activity against SCCmec type III vancomycin-intermediate Staphylococcus aureus isolate gs07022 by agar dilution method; outline: as §1
Staphylococcus aureus [23] = assay: Antimicrobial activity against SCCmec type III vancomycin-intermediate Staphylococcus aureus isolate 11b091 by agar dilution method; outline: as §1
Staphylococcus aureus [24] = assay: Antimicrobial activity against SCCmec type III vancomycin-intermediate Staphylococcus aureus isolate gz06040 by agar dilution method; outline: as §1
Staphylococcus aureus [25] = assay: Antimicrobial activity against SCCmec type III vancomycin-intermediate Staphylococcus aureus isolate sh07043 by agar dilution method; outline: as §1
Staphylococcus aureus [26] = assay: Antimicrobial activity against SCCmec type III vancomycin-intermediate Staphylococcus aureus isolate b2k3421 by agar dilution method; outline: as §1
Staphylococcus aureus [27] = assay: Antimicrobial activity against SCCmec type III vancomycin-intermediate Staphylococcus aureus isolate 13b16 by agar dilution method; outline: as §1

CO[C@H]1/C=C/O[C@@]2(C)Oc3c(C)c(O)c4c(O)c(c(/C=N/N5CCN(C)CC5)c(O)c4c3C2=O)NC(=O)/C(C)=C\C=C\[C@H](C)[C@H](O)[C@@H](C)[C@@H](O)[C@@H](C)[C@H](OC(C)=O)[C@@H]1C [RIFAMPIN]
MIC (Staphylococcus aureus [1]): 256 µg/mL (≈ 311000 nM)
MIC (Staphylococcus aureus [2]): 0.004 µg/mL (≈ 4.86 nM)
MIC (Staphylococcus aureus [3]): 0.016 µg/mL (≈ 19.4 nM)
MIC (Staphylococcus aureus [4]): 256 µg/mL (≈ 311000 nM)
MIC (Staphylococcus aureus [5]): 0.5 µg/mL (≈ 608 nM)
MIC (Staphylococcus aureus [6]): 0.008 µg/mL (≈ 9.72 nM)
MIC (Staphylococcus aureus [7]): > 256 µg/mL
MIC (Staphylococcus aureus [8]): 0.008 µg/mL (≈ 9.72 nM)
MIC (Staphylococcus aureus [9]): 0.008 µg/mL (≈ 9.72 nM)
MIC (Staphylococcus aureus [10]): 16 µg/mL (≈ 19400 nM)
MIC (Staphylococcus aureus [11]): > 256 µg/mL
MIC (Staphylococcus aureus [12]): ≤ 0.002 µg/mL
MIC (Staphylococcus aureus [13]): 0.008 µg/mL (≈ 9.72 nM)
MIC (Staphylococcus aureus [14]): 0.008 µg/mL (≈ 9.72 nM)
MIC (Staphylococcus aureus [15]): > 256 µg/mL
MIC (Staphylococcus aureus [16]): 0.5 µg/mL (≈ 608 nM)
MIC (Staphylococcus aureus [17]): 0.008 µg/mL (≈ 9.72 nM)
MIC (Staphylococcus aureus [18]): 256 µg/mL (≈ 311000 nM)
MIC (Staphylococcus aureus [19]): 256 µg/mL (≈ 311000 nM)
MIC (Staphylococcus aureus [20]): 0.008 µg/mL (≈ 9.72 nM)
MIC (Staphylococcus aureus [21]): 0.016 µg/mL (≈ 19.4 nM)
MIC (Staphylococcus aureus [22]): 0.008 µg/mL (≈ 9.72 nM)
MIC (Staphylococcus aureus [23]): 0.008 µg/mL (≈ 9.72 nM)
MIC (Staphylococcus aureus [24]): 0.008 µg/mL (≈ 9.72 nM)
MIC (Staphylococcus aureus [25]): 0.016 µg/mL (≈ 19.4 nM)
MIC (Staphylococcus aureus [26]): 0.008 µg/mL (≈ 9.72 nM)
MIC (Staphylococcus aureus [27]): 0.008 µg/mL (≈ 9.72 nM)

GENTAMICIN
MIC (Staphylococcus aureus [1]): 256 µg/mL
MIC (Staphylococcus aureus [2]): > 256 µg/mL
MIC (Staphylococcus aureus [3]): 256 µg/mL
MIC (Staphylococcus aureus [4]): 128 µg/mL
MIC (Staphylococcus aureus [5]): > 256 µg/mL
MIC (Staphylococcus aureus [6]): 64 µg/mL
MIC (Staphylococcus aureus [7]): 128 µg/mL
MIC (Staphylococcus aureus [8]): 128 µg/mL
MIC (Staphylococcus aureus [9]): 64 µg/mL
MIC (Staphylococcus aureus [10]): > 256 µg/mL
MIC (Staphylococcus aureus [11]): 256 µg/mL
MIC (Staphylococcus aureus [12]): > 256 µg/mL
MIC (Staphylococcus aureus [13]): 256 µg/mL
MIC (Staphylococcus aureus [14]): 64 µg/mL
MIC (Staphylococcus aureus [15]): 128 µg/mL
MIC (Staphylococcus aureus [16]): > 256 µg/mL
MIC (Staphylococcus aureus [17]): > 256 µg/mL
MIC (Staphylococcus aureus [18]): 256 µg/mL
MIC (Staphylococcus aureus [19]): 128 µg/mL
MIC (Staphylococcus aureus [20]): > 256 µg/mL
MIC (Staphylococcus aureus [21]): 0.25 µg/mL
MIC (Staphylococcus aureus [22]): 8 µg/mL
MIC (Staphylococcus aureus [23]): 256 µg/mL
MIC (Staphylococcus aureus [24]): 256 µg/mL
MIC (Staphylococcus aureus [25]): 128 µg/mL
MIC (Staphylococcus aureus [26]): 128 µg/mL
MIC (Staphylococcus aureus [27]): 256 µg/mL
